Results published in ChEMBL document CHEMBL1136089, “Synthesis and in vitro activity of new methylenepiperidinyl and methylenepyrrolidinyl oxazolidinone antibacterial agents” (Bioorg Med Chem Lett, 2003).
Converted amounts (≈) assume the structure as drawn.

Assays:
Staphylococcus aureus [1] = assay: In vitro antibacterial activity against Staphylococcus aureus; format: functional
Streptococcus pyogenes [2] = assay: In vitro antibacterial activity against Streptococcus pyogenes ATTCC8668
Streptococcus pyogenes [3] = assay: In vitro antibacterial activity against Streptococcus pyogenes C6003
Staphylococcus aureus [4] = assay: In vitro antibacterial activity against methicillin-resistant Staphylococcus aureus (MRSA); format: functional
Enterococcus faecalis [5] = assay: In vitro antibacterial activity against Enterococcus faecalis C6291 (E. f. 1); format: functional
Outline: (§1)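 MIC by agar dilution on Mueller–Hinton agar, inoculum 10⁴ CFU/spot. Reported in μg/mL.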

Enterococcus faecalis [6] = assay: In vitro antibacterial activity against Enterococcus faecalis C6301 (E. f. 1); format: functional; outline: as §1
Staphylococcus aureus [7] = assay: In vitro antibacterial against methicillin-susceptible Staphylococcus aureus (MSSA); format: functional
[8] = tested on: Staphylococcus epidermidis; assay: In vitro antibacterial activity against Staphylococcus epidermis C2235; format: functional; outline: as §1
Enterococcus faecium = assay: In vitro antibacterial activity against vancomycin-resistant Enterococcus faecium C6487
Staphylococcus aureus [9] = assay: In vitro antibacterial activity against ciprofloxacin-resistant Staphylococcus aureus (CRSA); format: functional
[10] = tested on: Staphylococcus epidermidis; assay: In vitro antibacterial activity against Staphylococcus epidermis ATCC 1228; format: functional; outline: as §1
[11] = Area under curve was determined in male rat; format: ADME, organism-based; details: in vivo
Outline: (§2)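 Single oral dose of 15 mg/Kg to rats, with compound dissolved in 50% PEG solution.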

[12] = In vivo activity against Staphylococcus aureus when administered orally for 1 hr in rat at a dose of 15 mg/kg; format: ADME, organism-based; parameters: dose 15 mg/kg, route oral; details: po
[13] = Tmax in male rat; format: ADME, organism-based; details: in vivo; outline: as §2
[14] = Cmax in male rat; format: ADME, organism-based; details: in vivo; outline: as §2

| SMILES | MIC (Staphylococcus aureus [1]) [µg/mL] | MIC (Streptococcus pyogenes [2]) [µg/mL] | MIC (Streptococcus pyogenes [3]) [µg/mL] | MIC (Staphylococcus aureus [4]) [µg/mL] | MIC (Enterococcus faecalis [5]) [µg/mL] | MIC (Enterococcus faecalis [6]) [µg/mL] | MIC (Staphylococcus aureus [7]) [µg/mL] | MIC [8] [µg/mL] | MIC (Enterococcus faecium) [µg/mL] | MIC (Staphylococcus aureus [9]) [µg/mL] | MIC [10] [µg/mL] | AUC [11] [ng·h/mL] | half-life [12] [h] | Tmax [13] [h] | Cmax [14] [ng/mL] |
| --- | --- | --- | --- | --- | --- | --- | --- | --- | --- | --- | --- | --- | --- | --- | --- |
| CC(=O)NC[C@H]1CN(c2ccc(N3CCC(=Cc4cc(-c5csnc5C)no4)CC3)c(F)c2)C(=O)O1 | 16 (≈ 31.3 µM) | 2 (≈ 3.91 µM) | 8 (≈ 15.6 µM) | 8 (≈ 15.6 µM) | 8 (≈ 15.6 µM) | 8 (≈ 15.6 µM) | 16 (≈ 31.3 µM) | 4 (≈ 7.82 µM) | 4 (≈ 7.82 µM) | 8 (≈ 15.6 µM) | 2 (≈ 3.91 µM) | – | – | – | – |
| CCOC(=O)C(C)=C1CCN(c2ccc(N3C[C@H](CNC(C)=O)OC3=O)cc2F)CC1 | 16 (≈ 36.9 µM) | 4 (≈ 9.23 µM) | 16 (≈ 36.9 µM) | 8 (≈ 18.5 µM) | 8 (≈ 18.5 µM) | 8 (≈ 18.5 µM) | 16 (≈ 36.9 µM) | 8 (≈ 18.5 µM) | 8 (≈ 18.5 µM) | 8 (≈ 18.5 µM) | 4 (≈ 9.23 µM) | – | – | – | – |
| CC(=O)NC[C@H]1CN(c2ccc(N3CCC(=Cc4cc(-c5cccs5)no4)CC3)c(F)c2)C(=O)O1 | 32 (≈ 64.4 µM) | 2 (≈ 4.03 µM) | 16 (≈ 32.2 µM) | 16 (≈ 32.2 µM) | 16 (≈ 32.2 µM) | 16 (≈ 32.2 µM) | 16 (≈ 32.2 µM) | 8 (≈ 16.1 µM) | 16 (≈ 32.2 µM) | 16 (≈ 32.2 µM) | 4 (≈ 8.06 µM) | – | – | – | – |
| C/C(S)=N/C[C@H]1CN(c2ccc(N3CCC(=CC#N)CC3)c(F)c2)C(=O)O1 | 2 (≈ 5.15 µM) | 0.5 (≈ 1.29 µM) | 0.25 (≈ 0.644 µM) | 2 (≈ 5.15 µM) | 1 (≈ 2.57 µM) | 1 (≈ 2.57 µM) | 2 (≈ 5.15 µM) | 0.5 (≈ 1.29 µM) | 0.5 (≈ 1.29 µM) | 2 (≈ 5.15 µM) | 0.5 (≈ 1.29 µM) | – | – | – | – |
| CCOC(=O)C(Cl)=C1CCN(c2ccc(N3C[C@H](CNC(C)=O)OC3=O)cc2F)CC1 | 32 (≈ 70.5 µM) | 2 (≈ 4.41 µM) | 8 (≈ 17.6 µM) | 16 (≈ 35.3 µM) | 4 (≈ 8.81 µM) | 2 (≈ 4.41 µM) | 8 (≈ 17.6 µM) | 4 (≈ 8.81 µM) | 4 (≈ 8.81 µM) | 16 (≈ 35.3 µM) | 2 (≈ 4.41 µM) | – | – | – | – |
| CCOC(=O)C=C1CCN(c2ccc(N3C[C@H](CNC(C)=O)OC3=O)cc2F)CC1 | 16 (≈ 38.1 µM) | 2 (≈ 4.77 µM) | 8 (≈ 19.1 µM) | 8 (≈ 19.1 µM) | 8 (≈ 19.1 µM) | 8 (≈ 19.1 µM) | 16 (≈ 38.1 µM) | 8 (≈ 19.1 µM) | 8 (≈ 19.1 µM) | 8 (≈ 19.1 µM) | 4 (≈ 9.54 µM) | – | – | – | – |
| CC(=O)NC[C@H]1CN(c2ccc(N3CCC(=C(C)C#N)CC3)c(F)c2)C(=O)O1 | 2 (≈ 5.18 µM) | 0.5 (≈ 1.29 µM) | 2 (≈ 5.18 µM) | 2 (≈ 5.18 µM) | 2 (≈ 5.18 µM) | 2 (≈ 5.18 µM) | 2 (≈ 5.18 µM) | 2 (≈ 5.18 µM) | 1 (≈ 2.59 µM) | 2 (≈ 5.18 µM) | 0.5 (≈ 1.29 µM) | – | – | – | – |
| CC(=O)NC[C@H]1CN(c2ccc(N3CCC(=CC(C)OC(C)=O)CC3)c(F)c2)C(=O)O1 (stereo partly specified) | 16 (≈ 36.9 µM) | 0.25 (≈ 0.577 µM) | 8 (≈ 18.5 µM) | 8 (≈ 18.5 µM) | 8 (≈ 18.5 µM) | 8 (≈ 18.5 µM) | 16 (≈ 36.9 µM) | 8 (≈ 18.5 µM) | 4 (≈ 9.23 µM) | 16 (≈ 36.9 µM) | 2 (≈ 4.61 µM) | – | – | – | – |
| CC(=O)NC[C@H]1CN(c2ccc(N3CC/C(=C(\C)C#N)C3)c(F)c2)C(=O)O1 | 1 (≈ 2.69 µM) | – | – | – | – | 4 (≈ 10.7 µM) | – | 1 (≈ 2.69 µM) | 2 (≈ 5.37 µM) | 1 (≈ 2.69 µM) | 1 (≈ 2.69 µM) | – | – | – | – |
| CC(=O)NC[C@H]1CN(c2ccc(N3CCC(=CC(=O)[O-])CC3)c(F)c2)C(=O)O1.[Na+] | 8 | 2 | 8 | 4 | 8 | 4 | 8 | 1 | 8 | 8 | 1 | – | – | – | – |
| CC(=O)NC[C@H]1CN(c2ccc(N3CC/C(=C/C#N)C3)c(F)c2)C(=O)O1 | 0.5 (≈ 1.4 µM) | – | – | – | – | 1 (≈ 2.79 µM) | – | – | 1 (≈ 2.79 µM) | 0.5 (≈ 1.4 µM) | 0.5 (≈ 1.4 µM) | – | – | – | – |
| CC(=O)NC[C@H]1CN(c2ccc(N3CCOCC3)c(F)c2)C(=O)O1 [LINEZOLID] | – | 0.5 (≈ 1.48 µM) | – | – | – | – | – | 2 (≈ 5.93 µM) | – | – | 0.5 (≈ 1.48 µM) | 4240 | 3.09 | 0.333 | 1390 |
| CN[C@H](CC(C)C)C(=O)N[C@H]1C(=O)N[C@@H](CC(N)=O)C(=O)N[C@H]2C(=O)N[C@H]3C(=O)N[C@H](C(=O)N[C@H](C(=O)O)c4cc(O)cc(O)c4-c4cc3ccc4O)[C@H](O)c3ccc(c(Cl)c3)Oc3cc2cc(c3O[C@@H]2O[C@H](CO)[C@@H](O)[C@H](O)[C@H]2O[C@H]2C[C@](C)(N)[C@H](O)[C@H](C)O2)Oc2ccc(cc2Cl)[C@H]1O [VANCOMYCIN] | – | 0.12 (≈ 0.0828 µM) | – | – | 2 (≈ 1.38 µM) | 1 (≈ 0.69 µM) | – | – | > 32 | – | – | – | – | – | – |
